Laboratory results taken from ChEMBL document CHEMBL3779801, “Discovery of the Selective CYP17A1 Lyase Inhibitor BMS-351 for the Treatment of Prostate Cancer” (ACS Med Chem Lett, 2016).

How the values were obtained:
[1] = Metabolic stability in cynomolgus monkey liver microsomes assessed as parent compound remaining at 0.5 uM incubated for 10 mins; type: ADME, Macaca fascicularis; details: read-out: Stability
In short: (§1)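 Compound at 0.5 μM was incubated with human, mouse or cynomolgus liver microsomes for 10 min.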

[2] = Metabolic stability in human liver microsomes assessed as parent compound remaining at 0.5 uM incubated for 10 mins; type: ADME; details: read-out: Stability; in short: as §1
[3] = Metabolic stability in mouse liver microsomes assessed as parent compound remaining at 0.5 uM incubated for 10 mins; type: ADME; details: read-out: Stability; in short: as §1
[4] = target: T1, Steroid 17-alpha-hydroxylase/17,20 lyase (Homo sapiens, UniProt P05093); assay: Inhibition of human CYP17A1 expressed in HEK293 cell microsomes using [3H]-pregnenolone as substrate incubated for 45 mins by scintillation proximity assay in presence of NADPH
T1 sequence (P05093 whole entry): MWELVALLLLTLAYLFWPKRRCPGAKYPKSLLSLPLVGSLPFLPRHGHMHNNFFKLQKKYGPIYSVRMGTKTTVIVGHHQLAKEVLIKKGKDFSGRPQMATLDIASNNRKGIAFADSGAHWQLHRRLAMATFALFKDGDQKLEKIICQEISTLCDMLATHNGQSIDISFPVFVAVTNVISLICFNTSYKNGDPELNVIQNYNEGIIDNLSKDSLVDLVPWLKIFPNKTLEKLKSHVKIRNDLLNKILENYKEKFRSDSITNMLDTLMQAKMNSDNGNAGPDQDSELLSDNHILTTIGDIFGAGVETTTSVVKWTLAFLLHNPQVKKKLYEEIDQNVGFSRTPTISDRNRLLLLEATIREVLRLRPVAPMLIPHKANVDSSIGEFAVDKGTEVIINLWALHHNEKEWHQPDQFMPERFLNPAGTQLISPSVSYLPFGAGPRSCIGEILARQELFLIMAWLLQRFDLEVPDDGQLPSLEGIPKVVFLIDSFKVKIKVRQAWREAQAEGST

[5] = target: T2, Cytochrome P450 1A2 (Homo sapiens, UniProt P05177); assay: Inhibition of CYP1A2 (unknown origin); type: ADME
T2 sequence (P05177 whole entry): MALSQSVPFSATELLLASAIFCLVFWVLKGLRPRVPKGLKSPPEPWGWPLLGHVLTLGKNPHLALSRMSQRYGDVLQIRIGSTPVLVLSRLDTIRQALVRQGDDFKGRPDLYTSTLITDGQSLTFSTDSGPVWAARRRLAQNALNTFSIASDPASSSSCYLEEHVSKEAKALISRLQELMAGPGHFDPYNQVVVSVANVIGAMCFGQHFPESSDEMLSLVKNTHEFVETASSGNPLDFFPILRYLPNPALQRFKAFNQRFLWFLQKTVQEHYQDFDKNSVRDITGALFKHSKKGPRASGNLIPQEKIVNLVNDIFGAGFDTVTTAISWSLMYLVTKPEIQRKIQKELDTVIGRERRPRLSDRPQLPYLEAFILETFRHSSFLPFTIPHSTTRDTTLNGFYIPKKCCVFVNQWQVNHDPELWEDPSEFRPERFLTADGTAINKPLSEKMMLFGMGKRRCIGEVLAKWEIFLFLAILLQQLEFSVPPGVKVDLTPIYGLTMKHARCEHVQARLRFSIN

[6] = target: T1, Steroid 17-alpha-hydroxylase/17,20 lyase; assay: Selectivity ratio of human CYP17A1 hydroxylase activity expressed in Escherichia coli using pregnenolone substrate to human CYP17A1 lyase activity expressed in HEK293 cell microsomes using [3H]-hydroxypregnenolone substrate
In short: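 Hydroxylase and lyase activities were run with different enzyme preparations, so the hydroxylase/lyase ratios are estimates.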

[7] = target: T3, Steroid 17-alpha-hydroxylase/17,20 lyase (Macaca fascicularis, UniProt Q2XVA1); assay: Inhibition of CYP17A1 in cynomolgus monkey using [3H]-pregnenolone as substrate incubated for 45 mins by scintillation proximity assay in presence of NADPH
T3 sequence (Q2XVA1 whole entry): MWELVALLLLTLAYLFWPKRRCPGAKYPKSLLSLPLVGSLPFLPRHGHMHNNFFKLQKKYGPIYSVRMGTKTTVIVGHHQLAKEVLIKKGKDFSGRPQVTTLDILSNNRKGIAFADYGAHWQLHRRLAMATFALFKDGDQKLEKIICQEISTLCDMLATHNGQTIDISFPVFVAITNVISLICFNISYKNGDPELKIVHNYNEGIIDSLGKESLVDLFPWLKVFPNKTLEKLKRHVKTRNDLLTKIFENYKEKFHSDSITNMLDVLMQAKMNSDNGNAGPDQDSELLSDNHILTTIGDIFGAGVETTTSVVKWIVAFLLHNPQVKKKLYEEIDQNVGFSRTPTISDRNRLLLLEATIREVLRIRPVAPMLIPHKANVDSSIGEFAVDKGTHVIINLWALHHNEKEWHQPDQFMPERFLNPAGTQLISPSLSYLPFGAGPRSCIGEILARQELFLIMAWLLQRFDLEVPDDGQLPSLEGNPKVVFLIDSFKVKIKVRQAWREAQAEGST

[8] = target: T1, Steroid 17-alpha-hydroxylase/17,20 lyase; assay: Inhibition of CYP17A1 in human adrenal microsomes using [3H]-pregnenolone as substrate incubated for 90 mins by scintillation proximity assay in presence of NADPH; set-up: species or system Adrenal gland
[9] = system: Cynomolgus monkey; assay: Increase in progesterone level in one day castrated cynomolgus monkey at 42 mg/kg, po bid for 24 hrs by radiometric immunoassay; type: ADME, organism-based, Macaca fascicularis; details: in vivo
[10] = Inhibition of cynomolgus monkey CYP11B1 using hydroxy progesterone as substrate incubated for 120 mins by LC-MS method; set-up: species or system Macaca fascicularis
[11] = target: T3, Steroid 17-alpha-hydroxylase/17,20 lyase; assay: In vivo inhibition of CYP17A1 in one day castrated cynomolgus monkey assessed as reduction in testosterone level in plasma at 42 mg/kg, po bid for 24 hrs by radiometric immunoassay; type: organism-based
[12] = Tmax in one day castrated cynomolgus monkey at 42 mg/kg, po bid; type: ADME, organism-based, Macaca fascicularis; details: male, in vivo
In short: (§2)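 Castrated cynomolgus monkeys were studied over one day with oral BID dosing at time 0 and 8 h. Plasma levels were sampled at set time points over 1–24 h and reported as average ± standard deviation in nM, n = 4.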

[13] = target: T3, Steroid 17-alpha-hydroxylase/17,20 lyase; assay: Inhibition of CYP17A1 in cynomolgus monkey adrenal microsomes using [3H]-pregnenolone as substrate incubated for 45 mins by scintillation proximity assay in presence of NADPH; set-up: species or system Adrenal gland
[14] = system: Cynomolgus monkey; assay: Decrease in cortisol level in one day castrated cynomolgus monkey at 42 mg/kg, po bid for 24 hrs by radiometric immunoassay; type: ADME, organism-based, Macaca fascicularis; set-up: scale not given: the % may be the effect or the level left; details: in vivo
[15] = Tmax in one day castrated cynomolgus monkey at 42 mg/kg, po bid measured after second dose administered at 8 hrs; type: ADME, organism-based, Macaca fascicularis; details: male, in vivo; in short: as §2
[16] = Inhibition of cynomolgus monkey CYP21A2 using hydroxy progesterone as substrate incubated for 120 mins by LC-MS method; set-up: species or system Macaca fascicularis
[17] = target: T4, Cytochrome P450 11B1, mitochondrial (Homo sapiens, UniProt P15538); assay: Inhibition of CYP11B1 in human H295R cells using deoxycorticosterone as substrate incubated for 48 hrs by LC-MS method; type: ADME, cell-based
T4 sequence (P15538 whole entry): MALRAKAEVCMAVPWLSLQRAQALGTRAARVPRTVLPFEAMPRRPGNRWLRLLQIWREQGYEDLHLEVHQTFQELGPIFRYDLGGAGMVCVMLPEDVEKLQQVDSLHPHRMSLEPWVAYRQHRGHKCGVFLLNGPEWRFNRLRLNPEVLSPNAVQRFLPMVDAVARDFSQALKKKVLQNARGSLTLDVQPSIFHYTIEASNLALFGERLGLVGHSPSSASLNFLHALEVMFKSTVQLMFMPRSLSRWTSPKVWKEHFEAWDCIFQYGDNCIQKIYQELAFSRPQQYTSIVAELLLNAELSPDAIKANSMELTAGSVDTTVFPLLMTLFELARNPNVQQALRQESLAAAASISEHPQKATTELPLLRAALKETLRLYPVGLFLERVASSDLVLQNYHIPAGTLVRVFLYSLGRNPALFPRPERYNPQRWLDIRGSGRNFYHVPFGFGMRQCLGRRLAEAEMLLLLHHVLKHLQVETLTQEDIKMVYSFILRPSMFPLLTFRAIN

remaining at 10 min, 0.5 µM [1]	remaining at 10 min, 0.5 µM [2]	remaining at 10 min, 0.5 µM [3]	IC50 [4]	IC50 [5]	SMILES	further results
53%	72%	7%	5 nM	4000 nM	Cc1ccncc1-c1cccc2c1cnn2-c1cnccn1	
39%	78%	4%	4 nM	119 nM	Cc1ccncc1-c1cccc2c1cnn2-c1ccccc1	
100%	96%	33%	6 nM	94 nM	Cc1ccncc1-c1cccc2c1ncn2-c1ccccn1	Selectivity ratio [6]: 8
	100%	11%	5 nM	190 nM	Cc1ccncc1-c1cccc2c1cnn2-c1ccc(F)cc1	
	62%	12%	5 nM	70 nM	Cc1ccncc1-c1cccc2c1cnn2-c1cscn1	
	69%	8%	4 nM	80 nM	Cc1ccncc1-c1cccc2c1cnn2-c1nccs1	
50%	90%	42%	8 nM	150 nM	Cc1ccncc1-c1cccc2c1ncn2-c1cscn1	
	89%	17%	3 nM	270 nM	Cc1ccncc1-c1cccc2c1cnn2-c1cccnn1	
19%	95%	8%	2 nM	140 nM	Cc1ccncc1-c1cccc2c1cnn2-c1ccccn1	
42%	92%	16%	8 nM	75 nM	Cc1ccncc1-c1cccc2c1ncn2-c1nccs1	Selectivity ratio [6]: 14
					C[C@]12CC[C@H](O)CC1=CC[C@@H]1C2CC[C@]2(C)C(c3cccnc3)=CCC12 (some centres undefined)	IC50 [7]: 2 nM; IC50 [8]: 21 nM; Activity [9]: 1247%; IC50 [10]: 2460 nM; inhibition (INH) [11]: Active; Tmax [12]: 1 h; IC50 [13]: 3 nM; Activity [14]: 80%; Tmax [15]: 9.5 h; IC50 [16]: 149 nM; IC50 [17]: 872 nM
83%	98%	59%		180 nM	Cc1ccncc1-c1cccc2c1ncn2-c1cnccn1	Selectivity ratio [6]: 18
